From the M2OR odorant receptor database

Key:
Conditions in all cases: stereoisomer not certain
OR7D4 (Homo sapiens) = target: T1, OR7D4 (Homo sapiens) (UniProt Q8NG98)
T1 sequence (whole entry): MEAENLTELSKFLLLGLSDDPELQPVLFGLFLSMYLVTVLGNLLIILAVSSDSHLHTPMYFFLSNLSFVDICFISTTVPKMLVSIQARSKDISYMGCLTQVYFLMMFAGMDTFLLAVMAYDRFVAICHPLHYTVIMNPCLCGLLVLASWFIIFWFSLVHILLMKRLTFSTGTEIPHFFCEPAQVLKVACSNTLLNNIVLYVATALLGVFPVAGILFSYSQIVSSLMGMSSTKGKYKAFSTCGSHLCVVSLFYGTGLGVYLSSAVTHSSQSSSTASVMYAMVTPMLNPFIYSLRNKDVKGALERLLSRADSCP
Outline: (§1)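 Transient luciferase assays in mammalian cell lines were common, though methods varied by source. The values come from published papers and their supplementary material, with extra details from the original authors when needed. Responsive refers to a measured signal the original authors judged statistically different from baseline, and non-responsive (inactive) to the remainder.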

OR7D4 R88W = tested on: OR7D4 R88W
OR7D4 R88W, sequence (as listed by the source, stated change not applied): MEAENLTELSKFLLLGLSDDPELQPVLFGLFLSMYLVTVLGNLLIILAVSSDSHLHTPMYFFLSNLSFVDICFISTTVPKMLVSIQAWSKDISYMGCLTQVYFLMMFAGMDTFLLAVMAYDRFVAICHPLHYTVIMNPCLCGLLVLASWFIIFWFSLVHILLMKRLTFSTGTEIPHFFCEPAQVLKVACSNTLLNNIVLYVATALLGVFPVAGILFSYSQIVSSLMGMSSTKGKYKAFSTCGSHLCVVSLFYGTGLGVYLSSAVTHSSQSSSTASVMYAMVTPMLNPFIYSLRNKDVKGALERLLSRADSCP
Outline: as §1

OR7D4 = tested on: OR7D4
OR7D4, sequence (as listed by the source): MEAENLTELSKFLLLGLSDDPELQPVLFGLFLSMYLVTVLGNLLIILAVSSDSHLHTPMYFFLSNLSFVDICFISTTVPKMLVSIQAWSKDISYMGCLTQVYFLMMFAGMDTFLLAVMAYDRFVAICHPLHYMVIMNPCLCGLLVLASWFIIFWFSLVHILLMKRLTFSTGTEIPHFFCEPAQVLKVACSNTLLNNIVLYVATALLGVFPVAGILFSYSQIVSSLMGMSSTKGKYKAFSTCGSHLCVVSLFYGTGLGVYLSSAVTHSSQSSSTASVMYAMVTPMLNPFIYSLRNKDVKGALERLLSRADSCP
Outline: as §1

OR7E24 (Homo sapiens) = OR7E24 (Homo sapiens) (UniProt Q6IFN5)
OR7E24 (Homo sapiens), sequence (Q6IFN5 whole entry): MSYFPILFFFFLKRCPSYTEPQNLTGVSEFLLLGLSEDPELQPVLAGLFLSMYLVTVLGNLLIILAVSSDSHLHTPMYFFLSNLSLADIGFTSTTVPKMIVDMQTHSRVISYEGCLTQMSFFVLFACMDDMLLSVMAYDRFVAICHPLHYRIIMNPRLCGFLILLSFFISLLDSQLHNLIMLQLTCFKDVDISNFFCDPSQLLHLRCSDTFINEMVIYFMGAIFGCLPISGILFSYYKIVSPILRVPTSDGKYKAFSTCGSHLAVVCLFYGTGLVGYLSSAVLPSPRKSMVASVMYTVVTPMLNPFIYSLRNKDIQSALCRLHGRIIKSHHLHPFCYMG
Outline: as §1

OR7G1 (Homo sapiens) = OR7G1 (Homo sapiens) (UniProt Q8NGA0)
OR7G1 (Homo sapiens), sequence (Q8NGA0 whole entry): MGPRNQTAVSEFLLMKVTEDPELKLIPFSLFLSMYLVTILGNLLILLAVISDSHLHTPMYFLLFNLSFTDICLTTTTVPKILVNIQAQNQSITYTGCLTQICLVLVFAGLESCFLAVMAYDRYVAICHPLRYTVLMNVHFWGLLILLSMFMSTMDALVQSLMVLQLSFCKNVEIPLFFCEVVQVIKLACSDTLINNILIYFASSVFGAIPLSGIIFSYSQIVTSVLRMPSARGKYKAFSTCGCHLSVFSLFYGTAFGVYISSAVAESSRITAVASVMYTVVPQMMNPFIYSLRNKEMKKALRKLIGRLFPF
Outline: as §1

OR7G2 = tested on: OR7G2
OR7G2, sequence (as listed by the source): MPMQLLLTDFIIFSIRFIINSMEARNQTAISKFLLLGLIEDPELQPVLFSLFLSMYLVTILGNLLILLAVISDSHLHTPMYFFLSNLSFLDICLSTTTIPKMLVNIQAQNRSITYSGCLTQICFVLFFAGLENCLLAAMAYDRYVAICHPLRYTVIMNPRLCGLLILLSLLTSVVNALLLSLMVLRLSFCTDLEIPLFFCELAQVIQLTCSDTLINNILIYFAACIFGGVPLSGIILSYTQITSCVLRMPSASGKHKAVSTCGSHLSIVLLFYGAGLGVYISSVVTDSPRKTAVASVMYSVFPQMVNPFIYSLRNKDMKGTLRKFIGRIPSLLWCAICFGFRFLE
Outline: as §1

OR7G3 (Homo sapiens) = OR7G3 (Homo sapiens) (UniProt Q8NG95)
OR7G3 (Homo sapiens), sequence (Q8NG95 whole entry): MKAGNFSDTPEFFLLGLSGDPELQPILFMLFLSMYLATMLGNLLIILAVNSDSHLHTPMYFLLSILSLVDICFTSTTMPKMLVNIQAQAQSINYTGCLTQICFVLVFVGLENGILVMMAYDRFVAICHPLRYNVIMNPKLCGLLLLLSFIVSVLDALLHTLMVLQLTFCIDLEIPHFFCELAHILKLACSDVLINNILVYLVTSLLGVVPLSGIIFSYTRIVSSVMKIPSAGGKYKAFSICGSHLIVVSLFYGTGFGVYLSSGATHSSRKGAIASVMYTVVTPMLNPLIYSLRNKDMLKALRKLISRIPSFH
Outline: as §1

OR7G3 M29V = tested on: OR7G3 M29V
OR7G3 M29V, sequence (as listed by the source, stated change not applied): as the sequence (Q8NG95 whole entry) above, with M29V counted along it
Outline: as §1

OR8A1 (Homo sapiens) = OR8A1 (Homo sapiens) (UniProt Q8NGG7)
OR8A1 (Homo sapiens), sequence (Q8NGG7 whole entry): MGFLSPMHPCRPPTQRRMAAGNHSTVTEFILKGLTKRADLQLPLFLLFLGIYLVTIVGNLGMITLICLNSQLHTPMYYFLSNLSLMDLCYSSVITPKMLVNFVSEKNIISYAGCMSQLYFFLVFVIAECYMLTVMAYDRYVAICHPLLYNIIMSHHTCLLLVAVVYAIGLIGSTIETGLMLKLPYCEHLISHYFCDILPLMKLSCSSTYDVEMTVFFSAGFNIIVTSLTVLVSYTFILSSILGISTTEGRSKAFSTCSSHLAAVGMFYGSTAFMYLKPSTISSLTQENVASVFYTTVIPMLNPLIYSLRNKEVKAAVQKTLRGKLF
Outline: as §1

OR7G2 (Homo sapiens) = OR7G2 (Homo sapiens) (UniProt Q8NG99)
OR7G2 (Homo sapiens), sequence (Q8NG99 whole entry): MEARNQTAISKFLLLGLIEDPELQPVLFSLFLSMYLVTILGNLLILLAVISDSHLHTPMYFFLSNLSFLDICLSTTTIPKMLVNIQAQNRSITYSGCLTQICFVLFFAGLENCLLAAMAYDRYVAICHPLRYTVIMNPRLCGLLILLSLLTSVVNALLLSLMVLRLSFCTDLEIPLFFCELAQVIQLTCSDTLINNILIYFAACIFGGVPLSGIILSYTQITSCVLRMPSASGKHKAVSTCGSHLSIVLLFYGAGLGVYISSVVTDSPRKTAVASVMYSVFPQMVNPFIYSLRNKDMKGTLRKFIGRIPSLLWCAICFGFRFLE
Outline: as §1

Measured: odorant receptor agonist call;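 note: active if original authors judged signal statistically different from baseline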

C=CCOC(=O)Cc1ccccc1
not listed: OR7G2 (Homo sapiens)
inactive: all other assays above

Cc1c([N+](=O)[O-])c(C)c([N+](=O)[O-])c(C(C)(C)C)c1[N+](=O)[O-]
inactive: OR7D4 (Homo sapiens) | OR7E24 (Homo sapiens) | OR7G1 (Homo sapiens) | OR7G2 (Homo sapiens) | OR7G3 (Homo sapiens) | OR8A1 (Homo sapiens)

C=C(C)C1CCC2(C)OOC(C1)O2 (configuration not stated)
inactive: OR7D4 (Homo sapiens) | OR7D4
